Data as given in ChEMBL document CHEMBL1142767, “2-(2-Furanyl)-7-phenyl[1,2,4]triazolo[1,5-c]pyrimidin-5-amine analogs: highly potent, orally active, adenosine A2A antagonists. Part 1” (Bioorg Med Chem Lett, 2005).
Calls of active or inactive are those of the source.

What was measured:
Adenosine receptor A2a = Adenosine receptor A2a (Rattus norvegicus, UniProt P30543); test: In vitro ability to displace [3H]SCH-58261 from A2A adenosine receptor in Rat
[1] = target: Adenosine receptors; A1 & A2a (Rattus norvegicus) (UniProt P25099+P30543)
Adenosine receptors; A1 & A2a (Rattus norvegicus), sequence (P25099 whole entry, looked up): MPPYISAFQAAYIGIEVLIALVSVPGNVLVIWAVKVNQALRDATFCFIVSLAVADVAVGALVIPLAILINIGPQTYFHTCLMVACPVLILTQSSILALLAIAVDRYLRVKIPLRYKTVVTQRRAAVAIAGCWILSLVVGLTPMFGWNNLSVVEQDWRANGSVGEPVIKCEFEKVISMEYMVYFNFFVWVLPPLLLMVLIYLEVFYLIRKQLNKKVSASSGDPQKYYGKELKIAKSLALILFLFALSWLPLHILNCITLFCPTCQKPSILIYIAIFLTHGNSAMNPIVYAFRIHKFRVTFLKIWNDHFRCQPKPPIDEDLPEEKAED
Adenosine receptors; A1 & A2a (Rattus norvegicus), sequence (P30543 whole entry, looked up): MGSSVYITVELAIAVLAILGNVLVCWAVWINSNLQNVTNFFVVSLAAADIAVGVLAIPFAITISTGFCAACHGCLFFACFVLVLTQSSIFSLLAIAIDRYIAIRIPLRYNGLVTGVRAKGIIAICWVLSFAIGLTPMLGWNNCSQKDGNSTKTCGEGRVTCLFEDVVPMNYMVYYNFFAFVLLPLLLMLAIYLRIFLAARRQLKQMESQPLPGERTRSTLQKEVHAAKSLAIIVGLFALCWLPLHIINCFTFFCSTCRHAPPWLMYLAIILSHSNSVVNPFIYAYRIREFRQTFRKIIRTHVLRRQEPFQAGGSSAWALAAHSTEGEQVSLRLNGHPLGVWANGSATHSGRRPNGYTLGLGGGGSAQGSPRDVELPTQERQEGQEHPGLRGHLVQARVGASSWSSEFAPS

Rattus norvegicus [2] = test: Anti-cataleptic activity in Rat at oral dose of 3 mg/kg retested at 1 hr after administration; type: functional
Summary of the method: (§1)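 Male CD rats, 200-240 g, housed 4 per cage on a 12-h light/dark cycle. Catalepsy was induced with haloperidol 1 mg/kg s.c. After 30 min, each rat was placed facing upward on a wire screen inclined at 60°, and time to move one limb was recorded (cut-off 120 s). Rats immobile >75 s received test compound orally and were retested at 1 and 4 h.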

Rattus norvegicus [3] = test: Anti-cataleptic activity in Rat at oral dose of 3 mg/kg retested at 4 hr after administration; type: functional; summary of the method: as §1
Rattus norvegicus [4] = test: Anti-cataleptic activity in Rat at oral dose of 3 mg/kg retested at 1 and 4 hr after administration; Activity Not Traced; type: functional, organism-based; parameters: dose 3 mg/kg; summary of the method: as §1

Adenosine receptor A2a, sequence (P30543 whole entry): as the sequence (P30543 whole entry, looked up) above

SMILES | Ki (Adenosine receptor A2a) | Index [1] | Activity (Rattus norvegicus [2]) | Activity (Rattus norvegicus [3]) | Activity (Rattus norvegicus [4])
COc1ccc(OC)c(-c2cc3nc(-c4ccco4)nn3c(N)n2)c1 | 4.5 nM | 65 | – | – | –
COCCOc1ccc(N2CCN(Cc3cccc(-c4cc5nc(-c6ccco6)nn5c(N)n4)c3)CC2)cc1C#N | 1.1 nM | 314 | 14 | 9 | –
Nc1nc(-c2cccc(-c3ccccc3)c2)cc2nc(-c3ccco3)nn12 | 5.5 nM | 82 | – | – | –
Cc1cccc(-c2cc3nc(-c4ccco4)nn3c(N)n2)c1 | 3.7 nM | 13 | – | – | –
COc1cc(-c2cc3nc(-c4ccco4)nn3c(N)n2)cc(OC)c1OC | 4.5 nM | 69 | – | – | –
Nc1nc(-c2cccc(CO)c2)cc2nc(-c3ccco3)nn12 | 2.8 nM | 135 | – | – | –
Nc1nc(-c2cccc(CN3CCN(c4ccccc4)CC3)c2)cc2nc(-c3ccco3)nn12 | 4.6 nM | 69 | – | – | inactive
Nc1nc(-c2cccc(CN3CCC(c4ccccc4)CC3)c2)cc2nc(-c3ccco3)nn12 | 4.6 nM | 69 | – | – | inactive
COc1ccc(-c2cc3nc(-c4ccco4)nn3c(N)n2)c(OC)c1 | 2.9 nM | 98 | – | – | –
Nc1nc(-c2cccs2)cc2nc(-c3ccco3)nn12 | 4.4 nM | 15 | – | – | –
COCCOc1cccc(N2CCN(Cc3cccc(-c4cc5nc(-c6ccco6)nn5c(N)n4)c3)CC2)c1 | 4 nM | 115 | 29 | 53 | –
Nc1nc(-c2cccnc2)cc2nc(-c3ccco3)nn12 | 6.6 nM | 65 | – | – | –
Nc1nc(-c2ccccc2)cc2nc(-c3ccco3)nn12 | 7 nM | 3 | – | – | –
Nc1nc(-c2cccc(CN3CCN(c4nccs4)CC3)c2)cc2nc(-c3ccco3)nn12 | 2.4 nM | 192 | 20 | 10 | –
Nc1nc(-c2ccncc2)cc2nc(-c3ccco3)nn12 | 1.9 nM | 66 | – | – | –
COCCOc1ccc(C2CCN(Cc3cccc(-c4cc5nc(-c6ccco6)nn5c(N)n4)c3)CC2)cc1 | 8.9 nM | 202 | 0 | 0 | –
COc1ccccc1-c1cc2nc(-c3ccco3)nn2c(N)n1 | 4.3 nM | 27 | – | – | –
Nc1nc(-c2ccccn2)cc2nc(-c3ccco3)nn12 | 1.4 nM | 34 | – | – | –
COc1ccc(-c2cc3nc(-c4ccco4)nn3c(N)n2)cc1OC | 7.3 nM | 64 | – | – | –
CN(CCc1ccccc1)Cc1cccc(-c2cc3nc(-c4ccco4)nn3c(N)n2)c1 | 3.6 nM | 135 | – | – | inactive
COc1cccc(-c2cc3nc(-c4ccco4)nn3c(N)n2)c1 | 5 nM | 20 | – | – | –
COCCOc1ccc(N2CCN(Cc3cccc(-c4cc5nc(-c6ccco6)nn5c(N)n4)c3)CC2)cc1 | 2.8 nM | 601 | 40 | 65 | –
COc1cccc(-c2cc3nc(-c4ccco4)nn3c(N)n2)c1OC | 21.7 nM | 27 | – | – | –
COc1ccc(-c2cc3nc(-c4ccco4)nn3c(N)n2)c(OC)c1OC | 4.5 nM | 17 | – | – | –
COCCOc1ccc(N2CCN(Cc3cccc(-c4cc5nc(-c6ccco6)nn5c(N)n4)c3)CC2)c(Cl)c1 | 2.9 nM | 204 | 12 | 15 | –

Second part, led by results:

Ki (Adenosine receptor A2a) | Index [1] | SMILES | Activity (Rattus norvegicus [2]) | Activity (Rattus norvegicus [3]) | Activity (Rattus norvegicus [4])
1700 nM | 1 | COc1cccc(OC)c1-c1cc2nc(-c3ccco3)nn2c(N)n1 | – | – | –
8.4 nM | 19 | Cc1ccc(-c2cc3nc(-c4ccco4)nn3c(N)n2)cc1 | – | – | –
6.4 nM | 71 | COCCOc1cc(F)c(N2CCN(Cc3cccc(-c4cc5nc(-c6ccco6)nn5c(N)n4)c3)CC2)c(F)c1 | – | – | inactive
10.5 nM | 3 | Nc1nc(-c2cccc(CN3CCN(c4ccc(Cl)c(Cl)c4)CC3)c2)cc2nc(-c3ccco3)nn12 | – | – | inactive
3.6 nM | 85 | COCCOc1ccc(N2CCN(Cc3cccc(-c4cc5nc(-c6ccco6)nn5c(N)n4)c3)CC2)c(C#N)c1 | – | – | inactive
5 nM | 11 | Nc1cccc(-c2cc3nc(-c4ccco4)nn3c(N)n2)c1 | – | – | –
2.7 nM | 72 | COCCOc1ccc(N2CCN(Cc3cccc(-c4cc5nc(-c6ccco6)nn5c(N)n4)c3)CC2)c(C)c1 | – | – | inactive
7.3 nM | 103 | COc1ccc(-c2cc3nc(-c4ccco4)nn3c(N)n2)cc1 | – | – | –
4.7 nM | 31 | CC(C)c1ccc(-c2cc3nc(-c4ccco4)nn3c(N)n2)cc1 | – | – | –
2.7 nM | 642 | COCCOc1ccc(N2CCN(Cc3cccc(-c4cc5nc(-c6ccco6)nn5c(N)n4)c3)CC2)c(F)c1 | 20 | 0 | –
7.4 nM | 115 | Nc1nc(-c2cccc(CN3CCC(c4ccc(F)cc4)CC3)c2)cc2nc(-c3ccco3)nn12 | 20 | 20 | –
22 nM | 12 | Cc1ccccc1-c1cc2nc(-c3ccco3)nn2c(N)n1 | – | – | –
3.3 nM | 134 | COCCOc1ccc(N2CCN(Cc3cccc(-c4cc5nc(-c6ccco6)nn5c(N)n4)c3)CC2)cc1OC | 33 | 39 | –
2.2 nM | 338 | COCCOc1c(F)cc(N2CCN(Cc3cccc(-c4cc5nc(-c6ccco6)nn5c(N)n4)c3)CC2)cc1F | 28 | 47 | –
5.4 nM | 14 | N#Cc1cccc(-c2cc3nc(-c4ccco4)nn3c(N)n2)c1 | – | – | –
